According to ChEMBL document CHEMBL1147379, “Antineoplastic agents, 256. Cell growth inhibitory isocarbostyrils from Hymenocallis” (1993):

Columns and labels:
Assay type in all cases: functional
CCRF-CEM = assay: Growth inhibition of human CCRF-CEM cells
Outline: (§1)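 NCI 60-human-tumour-cell-line primary in vitro screen. Each compound was tested eight separate times across three concentration ranges with upper limits of 10⁻⁴, 10⁻⁵ and 10⁻⁶ M. Each range used five 10-fold dilutions. GI₅₀, TGI and LC₅₀ were calculated from the concentration-response curves for each cell line, and averaged mean-graph values were constructed from them.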

HL-60 = assay: Growth inhibition of human HL-60(TB) cells; outline: as §1
K562 = assay: Growth inhibition of human K562 cells; outline: as §1
MOLT-4 = assay: Growth inhibition of human MOLT4 cells; outline: as §1
RPMI-8226 = assay: Growth inhibition of human RPMI8226 cells; outline: as §1
SR = assay: Growth inhibition of human SR cells
Outline: (§2)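 NCI 60-human-tumour-line in vitro primary screen. Each compound tested eight separate times over three concentration ranges (upper limits 10⁻⁴, 10⁻⁵ and 10⁻⁶ M), each range as five 10-fold dilutions. GI₅₀ (also TGI and LC₅₀) derived from the concentration-response curves, reported as averaged values per cell line (negative log₁₀).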

A549 = assay: Growth inhibition of human A549 cells; outline: as §1
EKVX = assay: Growth inhibition of human EKVX cells; outline: as §1
HOP-18 = assay: Growth inhibition of human HOP18 cells; outline: as §1
HOP-62 = assay: Growth inhibition of human HOP62 cells; outline: as §1
HOP-92 = assay: Growth inhibition of human HOP92 cells; outline: as §1
NCI-H226 = assay: Growth inhibition of human NCI-H226 cells; outline: as §1
NCI-H23 = assay: Growth inhibition of human NCI-H23 cells; outline: as §1
NCI-H322M = assay: Growth inhibition of human NCI-H322M cells; outline: as §1
NCI-H460 = assay: Growth inhibition of human NCI-H460 cells; outline: as §1
NCI-H522 = assay: Growth inhibition of human NCI-H522 cells; outline: as §1
[1] = Growth inhibition of human LXFL529 cells; outline: as §1
DMS-114 = assay: Growth inhibition of human DMS114 cells; outline: as §1
DMS-273 = assay: Growth inhibition of human DMS273 cells; outline: as §1
COLO 205 = assay: Growth inhibition of human COLO205 cells; outline: as §1
DLD-1 = assay: Growth inhibition of human DLD1 cells; outline: as §1
HCC 2998 = assay: Growth inhibition of human HCC2998 cells; outline: as §1
HCT-116 = assay: Growth inhibition of human HCT116 cells; outline: as §1
HCT-15 = assay: Growth inhibition of human HCT15 cells; outline: as §1
HT-29 = assay: Growth inhibition of human HT-29 cells; outline: as §1
KM12 = assay: Growth inhibition of human KM12 cells; outline: as §1
KM-20L2 = assay: Growth inhibition of human KM20L2 cells; outline: as §1
SW-620 = assay: Growth inhibition of human SW620 cells; outline: as §2
SF-268 = assay: Growth inhibition of human SF268 cells; outline: as §1
SF-295 = assay: Growth inhibition of human SF295 cells; outline: as §1
[2] = read-out: pLC50 (the source's name) (converted)

Question: For `O=C1N[C@H]2[C@H](O)[C@H](O)[C@@H](O)C[C@@H]2c2cc3c(cc21)OCO3`, which GI50 (CCRF-CEM) is on record?
Answer: 34.7 nM

Question: And the CC50 (CCRF-CEM; [2])?
Answer: > 100000 nM

Question: And the TGI (CCRF-CEM; read-out: pTGI (converted))?
Answer: 525 nM

Question: And the GI50 (HL-60)?
Answer: 32.4 nM

Question: And the CC50 (HL-60; [2])?
Answer: 30200 nM

Question: What about the TGI (HL-60; read-out: pTGI (converted)) of the same compound?
Answer: 191 nM

Question: What about the GI50 (K562) of the same compound?
Answer: 46.8 nM

Question: What about the CC50 (K562; [2]) of the same compound?
Answer: > 100000 nM

Question: What about the TGI (K562; read-out: pTGI (converted)) of the same compound?
Answer: 1100 nM

Question: And the GI50 (MOLT-4)?
Answer: 44.7 nM

Question: What about the CC50 (MOLT-4; [2]) of the same compound?
Answer: > 100000 nM

Question: What about the TGI (MOLT-4; read-out: pTGI (converted)) of the same compound?
Answer: 1910 nM

Question: What about the GI50 (RPMI-8226) of the same compound?
Answer: 95.5 nM

Question: What about the CC50 (RPMI-8226; [2]) of the same compound?
Answer: > 100000 nM

Question: What about the TGI (RPMI-8226; read-out: pTGI (converted)) of the same compound?
Answer: 776 nM

Question: And the GI50 (SR)?
Answer: 52.5 nM

Question: And the CC50 (SR; [2])?
Answer: 56200 nM

Question: What about the TGI (SR; read-out: pTGI (converted)) of the same compound?
Answer: 3240 nM

Question: What about the GI50 (A549) of the same compound?
Answer: 100 nM

Question: And the CC50 (A549; [2])?
Answer: > 100000 nM

Question: And the TGI (A549; read-out: pTGI (converted))?
Answer: 1290 nM

Question: And the GI50 (EKVX)?
Answer: 331 nM

Question: And the CC50 (EKVX; [2])?
Answer: 81300 nM

Question: What about the TGI (EKVX; read-out: pTGI (converted)) of the same compound?
Answer: 3720 nM

Question: What about the GI50 (HOP-18) of the same compound?
Answer: 158 nM

Question: What about the CC50 (HOP-18; [2]) of the same compound?
Answer: 79400 nM

Question: What about the TGI (HOP-18; read-out: pTGI (converted)) of the same compound?
Answer: 1700 nM

Question: What about the GI50 (HOP-62) of the same compound?
Answer: 64.6 nM

Question: And the CC50 (HOP-62; [2])?
Answer: 10000 nM

Question: What about the TGI (HOP-62; read-out: pTGI (converted)) of the same compound?
Answer: 501 nM

Question: And the GI50 (HOP-92)?
Answer: 75.9 nM

Question: And the CC50 (HOP-92; [2])?
Answer: > 100000 nM

Question: And the TGI (HOP-92; read-out: pTGI (converted))?
Answer: 741 nM

Question: What about the GI50 (NCI-H226) of the same compound?
Answer: 151 nM

Question: What about the CC50 (NCI-H226; [2]) of the same compound?
Answer: 8710 nM

Question: And the TGI (NCI-H226; read-out: pTGI (converted))?
Answer: 759 nM

Question: What about the GI50 (NCI-H23) of the same compound?
Answer: 53.7 nM

Question: And the CC50 (NCI-H23; [2])?
Answer: 6460 nM

Question: What about the TGI (NCI-H23; read-out: pTGI (converted)) of the same compound?
Answer: 363 nM

Question: And the GI50 (NCI-H322M)?
Answer: 70.8 nM

Question: And the CC50 (NCI-H322M; [2])?
Answer: 57500 nM

Question: And the TGI (NCI-H322M; read-out: pTGI (converted))?
Answer: 708 nM

Question: What about the GI50 (NCI-H460) of the same compound?
Answer: 38.9 nM

Question: And the CC50 (NCI-H460; [2])?
Answer: 52500 nM

Question: And the TGI (NCI-H460; read-out: pTGI (converted))?
Answer: 813 nM

Question: And the GI50 (NCI-H522)?
Answer: 37.1 nM

Question: And the CC50 (NCI-H522; [2])?
Answer: 3800 nM

Question: What about the TGI (NCI-H522; read-out: pTGI (converted)) of the same compound?
Answer: 240 nM

Question: And the GI50 ([1]; LXFL 529)?
Answer: 46.8 nM

Question: What about the CC50 ([1]; LXFL 529, read-out: pLC50 (the source's name) (converted)) of the same compound?
Answer: 26900 nM

Question: And the TGI ([1]; LXFL 529, read-out: pTGI (converted))?
Answer: 708 nM

Question: What about the GI50 (DMS-114) of the same compound?
Answer: 50.1 nM

Question: What about the CC50 (DMS-114; [2]) of the same compound?
Answer: 14100 nM

Question: And the TGI (DMS-114; read-out: pTGI (converted))?
Answer: 513 nM

Question: And the GI50 (DMS-273)?
Answer: 61.7 nM

Question: And the CC50 (DMS-273; [2])?
Answer: 12000 nM

Question: And the TGI (DMS-273; read-out: pTGI (converted))?
Answer: 603 nM

Question: And the GI50 (COLO 205)?
Answer: 53.7 nM

Question: What about the CC50 (COLO 205; [2]) of the same compound?
Answer: 457 nM

Question: What about the TGI (COLO 205; read-out: pTGI (converted)) of the same compound?
Answer: 200 nM

Question: And the GI50 (DLD-1)?
Answer: 43.6 nM

Question: What about the CC50 (DLD-1; [2]) of the same compound?
Answer: > 100000 nM

Question: And the TGI (DLD-1; read-out: pTGI (converted))?
Answer: 832 nM

Question: What about the GI50 (HCC 2998) of the same compound?
Answer: 77.6 nM

Question: And the CC50 (HCC 2998; [2])?
Answer: 15800 nM

Question: And the TGI (HCC 2998; read-out: pTGI (converted))?
Answer: 813 nM

Question: What about the GI50 (HCT-116) of the same compound?
Answer: 33.1 nM

Question: And the CC50 (HCT-116; [2])?
Answer: 24000 nM

Question: And the TGI (HCT-116; read-out: pTGI (converted))?
Answer: 398 nM

Question: And the GI50 (HCT-15)?
Answer: 85.1 nM

Question: And the CC50 (HCT-15; [2])?
Answer: 85100 nM

Question: And the TGI (HCT-15; read-out: pTGI (converted))?
Answer: 1200 nM

Question: And the GI50 (HT-29)?
Answer: 61.7 nM

Question: And the CC50 (HT-29; [2])?
Answer: > 100000 nM

Question: And the TGI (HT-29; read-out: pTGI (converted))?
Answer: 813 nM

Question: And the GI50 (KM12)?
Answer: 46.8 nM

Question: And the CC50 (KM12; [2])?
Answer: 24000 nM

Question: And the TGI (KM12; read-out: pTGI (converted))?
Answer: 912 nM

Question: And the GI50 (KM-20L2)?
Answer: 51.3 nM

Question: What about the CC50 (KM-20L2; [2]) of the same compound?
Answer: 66100 nM

Question: What about the TGI (KM-20L2; read-out: pTGI (converted)) of the same compound?
Answer: 912 nM

Question: What about the GI50 (SW-620) of the same compound?
Answer: 64.6 nM

Question: What about the CC50 (SW-620; [2]) of the same compound?
Answer: > 100000 nM

Question: What about the TGI (SW-620; read-out: pTGI (converted)) of the same compound?
Answer: 2400 nM

Question: And the GI50 (SF-268)?
Answer: 70.8 nM

Question: And the CC50 (SF-268; [2])?
Answer: 63100 nM

Question: And the TGI (SF-268; read-out: pTGI (converted))?
Answer: 1510 nM

Question: What about the GI50 (SF-295) of the same compound?
Answer: 141 nM

Question: And the CC50 (SF-295; [2])?
Answer: 41700 nM
